The text below walks through data of ChEMBL document CHEMBL2040780, “Antiarrhythmic properties of phenylpiperazine derivatives of phenytoin with α₁-adrenoceptor affinities” (Bioorg Med Chem, 2012).

Activity calls are given as the source filed them. Some results are limits rather than exact numbers.

The test system of one data set is Rattus norvegicus. The experiment in a line: Antiarrhythmic activity in Wistar rat assessed as effect on heart beat at 10 mg/kg, iv after 1 min. It counts as functional.
Settings: not given
The method in brief:
(§1)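 Male Wistar rats (180–250 g), anaesthetised with thiopental 60 mg/kg ip. Standard lead II ECG recorded at 50 mm/s just before dosing and at 1, 5 and 15 min after. Heart rate and P–Q, Q–T and QRS intervals were read. n=6 per group, mean ± SEM, one-way ANOVA.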
On to `CN1C(=O)N(CC(O)CN2CCN(c3ccccc3Cl)CC2)C(c2ccccc2)(c2ccccc2)C1=O.Cl` (racemic), for which the Activity amounted to 279 min⁻¹.

For the compound `C=CC(C(=O)OC)N1C(=O)N(CC(O)CN2CCN(c3ccccc3OC)CC2)C(c2ccccc2)(c2ccccc2)C1=O.Cl` (racemic), the Activity was found to be 261 min⁻¹.

In a further data set the test system is Rattus norvegicus. The experiment in a line: Antiarrhythmic activity in dosed Wistar rat assessed as protection against barium chloride-induced fibrillation administered 15 mins prior to barium chloride-challenge. It counts as functional, Heart.
Settings: not given
The method in brief: (§2)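 Szekeres model in male Wistar rats. Activity is gradual disappearance of arrhythmia with restored sinus rhythm; protection against disturbances and death scored. Groups of 6 animals.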
In the case of `CN1C(=O)N(CC(O)CN2CCN(c3ccccc3Cl)CC2)C(c2ccccc2)(c2ccccc2)C1=O.Cl` (racemic), the Activity is recorded as more than 50%.

Staying with this data set, now noted: Heart.
For the compound `C=CC(C(=O)OC)N1C(=O)N(CC(O)CN2CCN(c3ccccc3OC)CC2)C(c2ccccc2)(c2ccccc2)C1=O.Cl` (racemic), the outcome was inactive.

A further data set concerns Rattus norvegicus. The experiment in a line: Cardiotoxicity in Wistar rat assessed as effect on QRS interval at 10 mg/kg, iv after 5 mins. It counts as toxicity, organism-based. Also on record: dose 10 mg/kg, route intravenous. As to conditions: in vivo. The method in brief:
as §1
Turning to `CN1C(=O)N(CC(O)CN2CCN(c3ccccc3Cl)CC2)C(c2ccccc2)(c2ccccc2)C1=O.Cl` (racemic), the Activity was 16 ms.

With `C=CC(C(=O)OC)N1C(=O)N(CC(O)CN2CCN(c3ccccc3OC)CC2)C(c2ccccc2)(c2ccccc2)C1=O.Cl` (racemic), the Activity is listed as 23 ms.

In another data set the test system is Rattus norvegicus. The experiment in a line: Cardiotoxicity in Wistar rat assessed as effect on P-Q interval at 10 mg/kg, iv after 15 mins. It counts as toxicity, organism-based. Details: dose 10 mg/kg, route intravenous. As to conditions: in vivo, 0.25 h. The method in brief:
as §1
Turning to `CN1C(=O)N(CC(O)CN2CCN(c3ccccc3Cl)CC2)C(c2ccccc2)(c2ccccc2)C1=O.Cl` (racemic), the Activity is 60 ms.

As for `C=CC(C(=O)OC)N1C(=O)N(CC(O)CN2CCN(c3ccccc3OC)CC2)C(c2ccccc2)(c2ccccc2)C1=O.Cl` (racemic), the Activity came to 56 ms.

In the next data set the test system is Rattus norvegicus. The experiment in a line: Cardiotoxicity in Wistar rat assessed as effect on QRS interval at 10 mg/kg, iv after 1 min. As to conditions: in vivo. Details: dose 10 mg/kg, route intravenous. It counts as toxicity, organism-based. The procedure, abridged:
as §1
On to `CN1C(=O)N(CC(O)CN2CCN(c3ccccc3Cl)CC2)C(c2ccccc2)(c2ccccc2)C1=O.Cl` (racemic), for which the Activity is 17 ms.

With `C=CC(C(=O)OC)N1C(=O)N(CC(O)CN2CCN(c3ccccc3OC)CC2)C(c2ccccc2)(c2ccccc2)C1=O.Cl` (racemic), the Activity was determined as 25 ms.

For another data set, the system named is Rattus norvegicus. The experiment in a line: Cardiotoxicity in Wistar rat assessed as effect on Q-T interval at 10 mg/kg, iv after 1 min. Also on record: dose 10 mg/kg, route intravenous. As to conditions: in vivo. It counts as toxicity, organism-based. The procedure, abridged:
as §1
Consider `CN1C(=O)N(CC(O)CN2CCN(c3ccccc3Cl)CC2)C(c2ccccc2)(c2ccccc2)C1=O.Cl` (racemic), for which the Activity was 83 ms.

As for `C=CC(C(=O)OC)N1C(=O)N(CC(O)CN2CCN(c3ccccc3OC)CC2)C(c2ccccc2)(c2ccccc2)C1=O.Cl` (racemic), the Activity worked out at 82 ms.

In the next data set the test system is Rattus norvegicus. The experiment in a line: Cardiotoxicity in Wistar rat assessed as effect on QRS interval at 10 mg/kg, iv after 15 mins. It counts as toxicity, organism-based. Details: dose 10 mg/kg, route intravenous. As to conditions: in vivo, 0.25 h. The procedure, abridged: as §1
Turning to `CN1C(=O)N(CC(O)CN2CCN(c3ccccc3Cl)CC2)C(c2ccccc2)(c2ccccc2)C1=O.Cl` (racemic), the Activity is 16 ms.

In the case of `C=CC(C(=O)OC)N1C(=O)N(CC(O)CN2CCN(c3ccccc3OC)CC2)C(c2ccccc2)(c2ccccc2)C1=O.Cl` (racemic), the Activity worked out at 25 ms.

Another data set concerns Rattus norvegicus. The experiment in a line: Antiarrhythmic activity in iv dosed barium chloride-induced Wistar rat arrhythmia model assessed as protection against mortality administered 15 mins prior to barium chloride-challenge. It counts as functional. As to conditions: Heart. The procedure, abridged:
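Male Wistar rats (180–250 g), groups of 6. Activity criterion: gradual disappearance of arrhythmia and restoration of sinus rhythm; protection against heart disturbances and death scored.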
`C=CC(C(=O)OC)N1C(=O)N(CC(O)CN2CCN(c3ccccc3OC)CC2)C(c2ccccc2)(c2ccccc2)C1=O.Cl` (racemic): the result was inactive.

The subject of another data set is Rattus norvegicus. The experiment in a line: Cardiotoxicity in Wistar rat assessed as effect on Q-T interval at 10 mg/kg, iv after 5 mins. Also on record: dose 10 mg/kg, route intravenous. It counts as toxicity, organism-based. As to conditions: in vivo. The procedure, abridged: as §1
`CN1C(=O)N(CC(O)CN2CCN(c3ccccc3Cl)CC2)C(c2ccccc2)(c2ccccc2)C1=O.Cl` (racemic): the Activity is recorded as 76 ms.

For `C=CC(C(=O)OC)N1C(=O)N(CC(O)CN2CCN(c3ccccc3OC)CC2)C(c2ccccc2)(c2ccccc2)C1=O.Cl` (racemic), the Activity came out at 78 ms.

Another data set relates to Rattus norvegicus. The experiment in a line: Cardiotoxicity in Wistar rat assessed as effect on Q-T interval at 10 mg/kg, iv after 15 mins. It counts as toxicity, organism-based. Details: dose 10 mg/kg, route intravenous. As to conditions: in vivo, 0.25 h. The method in brief:
as §1
With `CN1C(=O)N(CC(O)CN2CCN(c3ccccc3Cl)CC2)C(c2ccccc2)(c2ccccc2)C1=O.Cl` (racemic), the Activity is recorded as 72 ms.

Turning to `C=CC(C(=O)OC)N1C(=O)N(CC(O)CN2CCN(c3ccccc3OC)CC2)C(c2ccccc2)(c2ccccc2)C1=O.Cl` (racemic), the Activity was 71 ms.

In the next data set the test system is Rattus norvegicus. The experiment in a line: Antiarrhythmic activity in Wistar rat assessed as effect on heart beat at 10 mg/kg, iv after 15 mins.
Settings: not given
It counts as functional. The method in brief: as §1
Take `CN1C(=O)N(CC(O)CN2CCN(c3ccccc3Cl)CC2)C(c2ccccc2)(c2ccccc2)C1=O.Cl` (racemic): the Activity was 303 min⁻¹.

For `C=CC(C(=O)OC)N1C(=O)N(CC(O)CN2CCN(c3ccccc3OC)CC2)C(c2ccccc2)(c2ccccc2)C1=O.Cl` (racemic), the Activity turned out to be 291 min⁻¹.

In another data set the target is T1, Adrenergic receptor alpha-1 (Rattus norvegicus, UniProt P15823+P23944+P43140).
T1 sequence (P15823 whole entry): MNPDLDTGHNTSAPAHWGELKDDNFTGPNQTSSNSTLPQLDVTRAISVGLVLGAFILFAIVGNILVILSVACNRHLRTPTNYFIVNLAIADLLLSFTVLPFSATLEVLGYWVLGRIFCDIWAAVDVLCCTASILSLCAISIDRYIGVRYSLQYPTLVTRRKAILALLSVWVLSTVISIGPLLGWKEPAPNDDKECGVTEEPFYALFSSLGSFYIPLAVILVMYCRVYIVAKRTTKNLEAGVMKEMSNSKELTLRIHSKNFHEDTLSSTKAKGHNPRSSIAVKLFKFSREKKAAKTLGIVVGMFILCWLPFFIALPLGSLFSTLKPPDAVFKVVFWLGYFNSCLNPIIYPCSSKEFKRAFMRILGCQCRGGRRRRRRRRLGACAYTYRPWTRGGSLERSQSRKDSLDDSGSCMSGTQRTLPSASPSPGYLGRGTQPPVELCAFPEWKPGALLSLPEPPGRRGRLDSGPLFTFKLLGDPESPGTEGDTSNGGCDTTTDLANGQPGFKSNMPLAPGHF
T1 sequence (P23944 whole entry): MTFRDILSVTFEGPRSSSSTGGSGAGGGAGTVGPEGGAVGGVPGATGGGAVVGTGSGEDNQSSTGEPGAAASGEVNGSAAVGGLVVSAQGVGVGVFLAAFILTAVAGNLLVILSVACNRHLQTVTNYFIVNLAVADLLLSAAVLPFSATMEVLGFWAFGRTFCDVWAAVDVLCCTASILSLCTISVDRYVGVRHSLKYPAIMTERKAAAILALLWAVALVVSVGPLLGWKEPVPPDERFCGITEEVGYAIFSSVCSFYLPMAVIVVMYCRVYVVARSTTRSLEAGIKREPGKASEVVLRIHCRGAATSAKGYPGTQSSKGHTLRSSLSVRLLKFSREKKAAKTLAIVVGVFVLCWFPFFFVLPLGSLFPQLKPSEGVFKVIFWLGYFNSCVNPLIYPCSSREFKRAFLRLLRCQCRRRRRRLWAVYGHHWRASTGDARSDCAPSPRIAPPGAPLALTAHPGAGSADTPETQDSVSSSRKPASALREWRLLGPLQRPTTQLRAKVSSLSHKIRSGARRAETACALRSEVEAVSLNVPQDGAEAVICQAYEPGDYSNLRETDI
T1 sequence (P43140 whole entry): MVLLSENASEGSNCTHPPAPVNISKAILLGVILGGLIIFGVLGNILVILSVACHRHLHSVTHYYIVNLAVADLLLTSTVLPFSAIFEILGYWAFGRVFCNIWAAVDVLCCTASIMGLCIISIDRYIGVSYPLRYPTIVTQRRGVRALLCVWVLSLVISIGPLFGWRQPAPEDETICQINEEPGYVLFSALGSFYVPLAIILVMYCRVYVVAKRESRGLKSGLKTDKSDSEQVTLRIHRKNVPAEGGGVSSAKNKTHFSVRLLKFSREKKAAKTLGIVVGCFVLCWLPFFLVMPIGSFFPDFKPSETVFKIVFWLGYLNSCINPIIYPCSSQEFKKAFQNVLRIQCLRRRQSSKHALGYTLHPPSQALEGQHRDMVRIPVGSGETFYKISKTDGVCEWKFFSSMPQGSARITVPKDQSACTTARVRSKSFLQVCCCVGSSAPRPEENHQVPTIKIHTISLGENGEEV
The experiment in a line: Displacement of [3H]prazosin from alpha1 adrenoceptor in rat cerebral cortex after 30 mins by microbeta scintillation counting.
Settings: not given
It counts as tissue-based. The method in brief:
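Rat cerebral cortex homogenised in ice-cold 50 mM Tris-HCl (pH 7.6 at 25 °C), washed twice at 20000×g and resuspended at 10 mg wet weight/ml. Incubated with [3H]prazosin (19.5 Ci/mmol) and test compound for 30 min at 25 °C. Nonspecific binding defined with 10 µM phentolamine. GF/B filtration, scintillation counting, three-parameter logistic competition fit.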
For `CN1C(=O)N(CC(O)CN2CCN(c3ccccc3Cl)CC2)C(c2ccccc2)(c2ccccc2)C1=O.Cl` (racemic), the Ki (usually the equilibrium dissociation constant of an inhibitor or competing ligand from its target) came out at 483 nM and the pKi (commonly −log10 of the Ki, conventionally taken in molar units) was determined as 6.32.

For the next data set, the system named is Rattus norvegicus. The experiment in a line: Antiarrhythmic activity in Wistar rat assessed as effect on heart beat at 10 mg/kg, iv after 5 mins. It counts as functional.
Settings: not given
The procedure, abridged: as §1
Regarding `CN1C(=O)N(CC(O)CN2CCN(c3ccccc3Cl)CC2)C(c2ccccc2)(c2ccccc2)C1=O.Cl` (racemic), the Activity worked out at 278 min⁻¹.

For the compound `C=CC(C(=O)OC)N1C(=O)N(CC(O)CN2CCN(c3ccccc3OC)CC2)C(c2ccccc2)(c2ccccc2)C1=O.Cl` (racemic), the Activity is 294 min⁻¹.

Another data set deals with Rattus norvegicus. The experiment in a line: Cardiotoxicity in Wistar rat assessed as effect on P-Q interval at 10 mg/kg, iv after 5 mins. It counts as toxicity, organism-based. Details: dose 10 mg/kg, route intravenous. As to conditions: in vivo. The method in brief:
as §1
As to `CN1C(=O)N(CC(O)CN2CCN(c3ccccc3Cl)CC2)C(c2ccccc2)(c2ccccc2)C1=O.Cl` (racemic), the Activity stood at 60 ms.

Turning to `C=CC(C(=O)OC)N1C(=O)N(CC(O)CN2CCN(c3ccccc3OC)CC2)C(c2ccccc2)(c2ccccc2)C1=O.Cl` (racemic), the Activity turned out to be 57 ms.

The next data set concerns Rattus norvegicus. The experiment in a line: Antiarrhythmic activity in iv dosed Wistar rat assessed as protection against barium chloride-induced extrasystoles administered 15 mins prior to barium chloride-challenge. It counts as functional, Heart.
Settings: not given
The procedure, abridged:
as §2
For the compound `CN1C(=O)N(CC(O)CN2CCN(c3ccccc3Cl)CC2)C(c2ccccc2)(c2ccccc2)C1=O.Cl` (racemic), the Activity is given as more than 50%.

Staying with this data set, now noted: Heart.
Consider `C=CC(C(=O)OC)N1C(=O)N(CC(O)CN2CCN(c3ccccc3OC)CC2)C(c2ccccc2)(c2ccccc2)C1=O.Cl` (racemic), for which the outcome was inactive.

In the next data set the test system is Rattus norvegicus. The experiment in a line: Cardiotoxicity in Wistar rat assessed as effect on P-Q interval at 10 mg/kg, iv after 1 min. Also on record: dose 10 mg/kg, route intravenous. It counts as toxicity, organism-based. As to conditions: in vivo. The procedure, abridged: as §1
Regarding `CN1C(=O)N(CC(O)CN2CCN(c3ccccc3Cl)CC2)C(c2ccccc2)(c2ccccc2)C1=O.Cl` (racemic), the Activity turned out to be 60 ms.

Turning to `C=CC(C(=O)OC)N1C(=O)N(CC(O)CN2CCN(c3ccccc3OC)CC2)C(c2ccccc2)(c2ccccc2)C1=O.Cl` (racemic), the Activity amounted to 56 ms.
